# Assay results gathered from unrelated publications.
# Each line is one published result; the experiments were not run side by side.
# ALOX5: Polyunsaturated fatty acid 5-lipoxygenase (ALOX5, Homo sapiens, UniProt P09917)
# CDK11B: Cyclin-dependent kinase 11B (CDK11B, Homo sapiens, UniProt P21127)
Compound,target,observed,mode,technique,tested at,endpoint,result
C[C@H](C(=O)N[C@H]1COc2ccccc2[C@@H]1S(C)(=O)=O)c1ccc(F)cc1,ALOX5,enzyme activity,inhibitor,,10 µM,inhibition,13%
CCN(CC)CCCC[C@H](NC(=O)[C@H](CC(C)C)NC(=O)[C@H](C)NC(=O)[C@H](Cc1ccccc1)NC(=O)c1ccc(C(C)(C)C)cc1)C(=O)N[C@@H](CO)C(=O)OC,"Bromodomain-containing protein 4, BD2 (BRD4, Homo sapiens, UniProt O60885)",thermal stability,,DSF,25 µM,ΔTm,0.2 °C
c1ccc(C(NCCNC(c2ccccc2)c2ccccc2)c2ccccc2)cc1,ALOX5,enzyme activity,inhibitor,,10 µM,inhibition,99%
COc1ncccc1-c1cnn2ccc(N3CCN(C(=O)OC(C)C)CC3)nc12,CDK11B,binding,,competition with immobilised ligand,1 µM,remaining binding,89%
Nc1ncc(-c2nc(N3CCOCC3)nc(N3CCOCC3)n2)c(C(F)F)n1,"Serine/threonine-protein kinase ICK (CILK1, Homo sapiens, UniProt Q9UPZ9)",binding,,competition with immobilised ligand,10 µM,remaining binding,72%
COc1cc(Nc2ncc(F)c(Nc3ccc4c(n3)NC(=O)C(C)(C)O4)n2)cc(OC)c1OC,"Mitogen-activated protein kinase kinase kinase 4 (MAP3K4, Homo sapiens, UniProt Q9Y6R4)",binding,,competition with immobilised ligand,10 µM,inhibition,71%
C#Cc1n[nH]c2c(-c3cn(C(C)c4ccccn4)c(=O)[nH]c3=O)cc(F)cc12 (stereo not drawn),"Protein kinase C alpha type (PRKCA, Homo sapiens, UniProt P17252)",enzyme activity,inhibitor,,1 µM,inhibition,9.8%
N#Cc1ccc(NCCNCC(=O)N2N=CCC2C#N)nc1 (stereo not drawn),"Dipeptidyl peptidase 8 (Homo sapiens, UniProt Q6V1X1)",enzyme activity,inhibitor,,10 µM,inhibition,15%
Cc1nn(C)cc1-c1nc2c(N3CCN(Cc4ccc(Cl)cc4)CC3)c(Cl)cnc2[nH]1,CDK11B,binding,,competition with immobilised ligand,1 µM,remaining binding,100%
